Columns and labels:
Influenza B virus [1] = assay: Antiviral activity against Influenza B virus B/Ned/537/05 infected in MDCK cells assessed as reduction in virus-induced cytopathic effect after 3 days by microscopic method; assay type: functional, organism-based; conditions: B/Ned/537/05, MDCK, 72 h
In short: (§1)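 Semi-confluent MDCK cells were infected at an MOI of 0.0004 PFU/cell in Ultra-MDCK infection medium with 2 μg/mL TPCK-trypsin, together with compounds. After 3 days at 35 °C, CPE was scored by microscopy and confirmed by MTS formazan viability. Values are means of two to five independent tests.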

[2] = Cytotoxicity against MDCK cells assessed as alteration in cell morphology after 3 days by microscopic method; assay type: cell-based, Canis lupus familiaris; conditions: dog
In short: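 Mock-infected MDCK cells were treated with compounds in parallel with the antiviral assay, 3 days at 35 °C. MCC is the concentration causing minimal change in cell morphology by microscopy. CC50 is the 50% cytotoxic concentration by MTS formazan viability assay.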

Human coronavirus 229E [3] = assay: Antiviral activity against Human coronavirus 229E infected in HEL299 cells assessed as reduction in virus induced cytopathic effect after 5 days by microscopic method; assay type: functional, organism-based; conditions: HEL 299, 120 h
In short: (§2)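 Confluent HEL 299 cells in medium with 2% FCS were exposed to HCoV-229E (100 CCID50/well) together with compounds and held for 5 days at 35 °C. EC50 (CPE reduction) and MCC (minimal morphology change) were determined by microscopy. SI is MCC/EC50.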

Influenza A virus [4] = assay: Antiviral activity against Influenza A virus A/PR/8/34(H1N1) infected in MDCK cells assessed as reduction in virus-induced cytopathic effect after 3 days by microscopic method; assay type: functional, organism-based, A/Puerto Rico/8/1934(H1N1); conditions: Influenza A virus, A/Puerto Rico/8/1934(H1N1), MDCK, 72 h
In short: as §1, with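 “viability. EC50 is the concentration giving 50% inhibition of virus-induced CPE.” for “viability.”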

Influenza A virus [5] = assay: Antiviral activity against Influenza A virus A/Virginia/ATCC3/2009(H1N1pdm) infected in MDCK cells after 3 days by MTS assay; assay type: functional, organism-based, Influenza A virus (A/Virginia/03/2009(H1N1)); conditions: 72 h
In short: as §1, with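 “viability. EC50 is the concentration giving 50% inhibition of virus-induced CPE.” for “viability.”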

H3N2 subtype [6] = assay: Antiviral activity against Influenza A virus A/HK/7/87(H3N2) infected in MDCK cells assessed as reduction in virus-induced cytopathic effect after 3 days by microscopic method; assay type: functional, organism-based; conditions: A/Hong Kong/7/1987(H3N2), 72 h
In short: as §1, with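 “viability. EC50 is the concentration giving 50% inhibition of virus-induced CPE.” for “viability.”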

H3N2 subtype [7] = assay: Antiviral activity against Influenza A virus A/HK/7/87(H3N2) infected in MDCK cells after 3 days by MTS assay; assay type: functional, organism-based; conditions: A/Hong Kong/7/1987(H3N2), 72 h
In short: as §1, with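 “viability. EC50 is the concentration giving 50% inhibition of virus-induced CPE.” for “viability.”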

Influenza B virus [8] = assay: Antiviral activity against Influenza B virus B/Ned/537/05 infected in MDCK cells after 3 days by MTS assay; assay type: functional, organism-based; conditions: B/Ned/537/05, MDCK, 72 h; in short: as §1
Influenza A virus [9] = assay: Antiviral activity against Influenza A virus A/Virginia/ATCC3/2009(H1N1pdm) infected in MDCK cells assessed as reduction in virus-induced cytopathic effect after 3 days by microscopic method; assay type: functional, organism-based, Influenza A virus (A/Virginia/03/2009(H1N1)); conditions: 72 h
In short: as §1, with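 “viability. EC50 is the concentration giving 50% inhibition of virus-induced CPE.” for “viability.”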

Influenza A virus [10] = assay: Antiviral activity against Influenza A virus A/PR/8/34(H1N1) infected in MDCK cells after 3 days by MTS assay; assay type: functional, organism-based, A/Puerto Rico/8/1934(H1N1); conditions: Influenza A virus, A/Puerto Rico/8/1934(H1N1), MDCK, 72 h
In short: as §1, with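 “viability. EC50 is the concentration giving 50% inhibition of virus-induced CPE.” for “viability.”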

[11] = Cytotoxicity against HEL299 cells assessed as changes in cell morphology after 5 days by microscopic method; assay type: cell-based, HEL 299; conditions: human; in short: as §2
MDCK = assay: Cytotoxicity against MDCK cells assessed as reduction in cell viability after 3 days by MTS assay; assay type: cell-based, Canis lupus familiaris; conditions: dog, mdck, 72 h
[12] = Cytotoxicity against human A549 cells assessed as changes in cell morphology after 3 days by microscopic method; assay type: cell-based
In short: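 Mock-infected A549 cells were incubated with compounds for 3 days. MCC is the concentration causing minimal change in cell morphology by microscopy.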

Human coronavirus 229E [13] = assay: Antiviral activity against Human coronavirus 229E infected in human A549 cells assessed as reduction in virus RNA level after 3 days by qRT-PCR method; assay type: functional; conditions: A549, 72 h
In short: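 Confluent A549 cells were infected with HCoV-229E in 2% FCS medium with compounds present. The inoculum was removed at 1 h and compounds were kept on at 35 °C. Supernatants were harvested at day 3, lysed at 75 °C for 10 min, and viral genome copies counted by one-step qRT-PCR.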

Row | Structure (SMILES) | EC50 (Influenza B virus [1]) | MCC at 72 h [2] | EC50 (Human coronavirus 229E [3]) | EC50 (Influenza A virus [4]) | EC50 (Influenza A virus [5]) | EC50 (H3N2 subtype [6]) | EC50 (H3N2 subtype [7]) | EC50 (Influenza B virus [8]) | EC50 (Influenza A virus [9]) | EC50 (Influenza A virus [10]) | MCC at 120 h [11] | CC50 (MDCK) | MCC at 72 h [12] | EC90 (Human coronavirus 229E [13]) | EC99 (Human coronavirus 229E [13])
1 | CC(=O)N[C@H]1[C@H](O[C@@H]2c3ccc(c(Cl)c3)Oc3cc4cc(c3O)Oc3ccc(cc3Cl)C[C@H]3NC(=O)[C@H](NS(=O)(=O)c5ccc(-c6ccccc6)cc5)c5ccc(O)c(c5)Oc5cc(O)cc(c5)[C@H](NC3=O)C(=O)N[C@H]4C(O)N[C@H]3C(=O)N[C@H]2C(=O)N[C@@H](C(=O)O)c2cc(O)cc(O)c2-c2cc3ccc2O)O[C@H](CO)[C@@H](O)[C@@H]1O (some centres undefined) | 1.8 µM | 11 µM | > 100 µM | 1.8 µM | 2 µM | 1.5 µM | 1.6 µM | 2.4 µM | 2 µM | 1.7 µM | 4 µM | 15 µM | – | – | –
2 | O=C(N/C(=C\c1ccccc1)C(=O)N1CCC(O)(c2ccc(Br)cc2)CC1)c1ccccc1 | – | – | – | – | – | – | – | – | – | – | – | – | ≥ 50 µM | 11 µM | 15 µM
3 | CCCCCCOCc1cn(CCOCCOCCOCCOCc2cn([C@H]3C(=O)N[C@@H]4Cc5ccc(c(Cl)c5)Oc5cc6cc(c5O)Oc5ccc(cc5Cl)[C@@H](O[C@@H]5O[C@H](CO)[C@@H](O)[C@H](O)[C@H]5NC(C)=O)[C@H]5NC(=O)[C@H](NC(O)[C@@H]6NC(=O)[C@@H](NC4=O)c4cc(O)cc(c4)Oc4cc3ccc4O)c3ccc(O)c(c3)-c3c(O)cc(O)cc3[C@H](C(=O)O)NC5=O)nn2)nn1 (some centres undefined) | > 100 µM | 100 µM | 44 µM | > 100 µM | > 100 µM | > 100 µM | > 100 µM | > 100 µM | > 100 µM | > 100 µM | ≥ 100 µM | 51 µM | > 50 µM | 25 µM | 44 µM
4 | CCCCOCc1cn(CCOCCOCCOCCOCc2cn([C@H]3C(=O)N[C@@H]4Cc5ccc(c(Cl)c5)Oc5cc6cc(c5O)Oc5ccc(cc5Cl)[C@@H](O[C@@H]5O[C@H](CO)[C@@H](O)[C@H](O)[C@H]5NC(C)=O)[C@H]5NC(=O)[C@H](NC(O)[C@@H]6NC(=O)[C@@H](NC4=O)c4cc(O)cc(c4)Oc4cc3ccc4O)c3ccc(O)c(c3)-c3c(O)cc(O)cc3[C@H](C(=O)O)NC5=O)nn2)nn1 (some centres undefined) | > 100 µM | 100 µM | ≥ 100 µM | > 100 µM | 47 µM | > 100 µM | 31 µM | 28 µM | > 100 µM | 51 µM | ≥ 100 µM | > 100 µM | – | – | –
5 | CC(=O)N[C@H]1[C@H](O[C@@H]2c3ccc(c(Cl)c3)Oc3cc4cc(c3O)Oc3ccc(cc3Cl)C[C@H]3NC(=O)[C@H](NS(=O)(=O)c5cccc6c(N(C)C)cccc56)c5ccc(O)c(c5)Oc5cc(O)cc(c5)[C@H](NC3=O)C(=O)N[C@H]4C(O)N[C@H]3C(=O)N[C@H]2C(=O)N[C@@H](C(=O)O)c2cc(O)cc(O)c2-c2cc3ccc2O)O[C@H](CO)[C@@H](O)[C@@H]1O (some centres undefined) | 6.7 µM | 20 µM | > 100 µM | 4.9 µM | 5.9 µM | 8.3 µM | 2.3 µM | 5.3 µM | 6.3 µM | 7 µM | ≥ 4 µM | 52 µM | – | – | –
